Assay results published in ChEMBL document CHEMBL5696442, “Discovery of type II inhibitors of TGFβ-activated kinase 1 (TAK1) and mitogen-activated protein kinase kinase kinase kinase 2 (MAP4K2)” (J Med Chem, 2015).
Calls of active or inactive are those of the source. No cut-off for these calls is given here.

Experiments:
[1] = target: 5'-AMP-activated protein kinase catalytic subunit alpha-2 (Homo sapiens) (UniProt P54646); experiment: Inhibition of AMPKa2 Lys2 labeling site in human Huh-7 cell lysate at 1 uM by KiNativ Profiling analysis relative to control; type: subcellular
Chain of 5'-AMP-activated protein kinase catalytic subunit alpha-2 (Homo sapiens) (P54646 whole entry, looked up): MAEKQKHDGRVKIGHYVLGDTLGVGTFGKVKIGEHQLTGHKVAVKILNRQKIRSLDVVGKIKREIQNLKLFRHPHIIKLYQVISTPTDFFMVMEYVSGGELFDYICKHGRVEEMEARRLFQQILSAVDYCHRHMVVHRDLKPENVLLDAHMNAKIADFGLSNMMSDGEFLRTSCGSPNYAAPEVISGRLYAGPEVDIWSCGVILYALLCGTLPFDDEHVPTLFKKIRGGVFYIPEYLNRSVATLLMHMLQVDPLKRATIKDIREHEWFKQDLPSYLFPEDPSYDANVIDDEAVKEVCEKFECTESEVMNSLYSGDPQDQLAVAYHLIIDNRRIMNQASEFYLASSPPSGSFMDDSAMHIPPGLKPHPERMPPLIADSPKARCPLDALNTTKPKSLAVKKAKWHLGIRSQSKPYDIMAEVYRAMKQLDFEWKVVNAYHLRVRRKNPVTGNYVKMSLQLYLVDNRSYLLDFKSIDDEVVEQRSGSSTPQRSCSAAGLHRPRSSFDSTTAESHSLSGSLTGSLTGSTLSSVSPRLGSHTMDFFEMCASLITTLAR

[2] = target: T1, Phosphatidylinositol 5-phosphate 4-kinase type-2 beta (Homo sapiens) (UniProt P78356); experiment: Inhibition of PIP4K2B ATP labeling site harbouring TVKHGAGAEISTVNPEQYSK in human Huh-7 cell lysate at 1 uM by KiNativ Profiling analysis relative to control; type: subcellular
T1 sequence (whole entry): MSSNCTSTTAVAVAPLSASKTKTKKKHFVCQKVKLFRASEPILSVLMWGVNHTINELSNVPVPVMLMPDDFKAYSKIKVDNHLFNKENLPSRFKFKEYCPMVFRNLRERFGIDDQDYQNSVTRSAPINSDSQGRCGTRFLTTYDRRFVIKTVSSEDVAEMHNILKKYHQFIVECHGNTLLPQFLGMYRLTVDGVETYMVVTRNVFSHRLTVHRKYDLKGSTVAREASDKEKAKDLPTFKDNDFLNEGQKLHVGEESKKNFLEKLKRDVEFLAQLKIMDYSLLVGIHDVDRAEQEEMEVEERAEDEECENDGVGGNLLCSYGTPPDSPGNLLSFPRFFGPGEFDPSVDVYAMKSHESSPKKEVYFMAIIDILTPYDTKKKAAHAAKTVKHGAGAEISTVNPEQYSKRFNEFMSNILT

[3] = target: Cyclin-dependent kinase 5 (Homo sapiens) (UniProt Q00535); experiment: Inhibition of CDK5 Lys2 labeling site harbouring NVLHRDLKPQNLLINR in human Huh-7 cells at 1 uM by KiNativ Profiling analysis relative to control; type: cell-based
Chain of Cyclin-dependent kinase 5 (Homo sapiens) (Q00535 whole entry, looked up): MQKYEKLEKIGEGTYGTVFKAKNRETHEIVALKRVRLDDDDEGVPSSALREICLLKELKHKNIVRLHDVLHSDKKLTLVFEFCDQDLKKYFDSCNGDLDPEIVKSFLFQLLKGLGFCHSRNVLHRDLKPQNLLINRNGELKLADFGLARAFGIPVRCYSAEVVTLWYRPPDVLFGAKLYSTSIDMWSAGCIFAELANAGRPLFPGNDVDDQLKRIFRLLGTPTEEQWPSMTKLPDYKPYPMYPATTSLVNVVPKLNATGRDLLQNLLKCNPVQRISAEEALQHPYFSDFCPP

[4] = target: Myosin-IIIa (Homo sapiens) (UniProt Q8NEV4); experiment: Inhibition of MYO3A (unknown origin) at 1 uM by Ambit Kinomescan binding assay relative to control
Procedure, shortened: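 In vitro ATP-site competition binding assay against a panel of over 420 kinases (KinomeScan), with compound tested at 10 or 1 μM.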

[5] = target: Platelet-derived growth factor receptor beta (Homo sapiens) (UniProt P09619); experiment: Inhibition of PDGFRB (unknown origin) at 1 uM by Ambit Kinomescan binding assay relative to control
Chain of Platelet-derived growth factor receptor beta (Homo sapiens) (P09619 whole entry): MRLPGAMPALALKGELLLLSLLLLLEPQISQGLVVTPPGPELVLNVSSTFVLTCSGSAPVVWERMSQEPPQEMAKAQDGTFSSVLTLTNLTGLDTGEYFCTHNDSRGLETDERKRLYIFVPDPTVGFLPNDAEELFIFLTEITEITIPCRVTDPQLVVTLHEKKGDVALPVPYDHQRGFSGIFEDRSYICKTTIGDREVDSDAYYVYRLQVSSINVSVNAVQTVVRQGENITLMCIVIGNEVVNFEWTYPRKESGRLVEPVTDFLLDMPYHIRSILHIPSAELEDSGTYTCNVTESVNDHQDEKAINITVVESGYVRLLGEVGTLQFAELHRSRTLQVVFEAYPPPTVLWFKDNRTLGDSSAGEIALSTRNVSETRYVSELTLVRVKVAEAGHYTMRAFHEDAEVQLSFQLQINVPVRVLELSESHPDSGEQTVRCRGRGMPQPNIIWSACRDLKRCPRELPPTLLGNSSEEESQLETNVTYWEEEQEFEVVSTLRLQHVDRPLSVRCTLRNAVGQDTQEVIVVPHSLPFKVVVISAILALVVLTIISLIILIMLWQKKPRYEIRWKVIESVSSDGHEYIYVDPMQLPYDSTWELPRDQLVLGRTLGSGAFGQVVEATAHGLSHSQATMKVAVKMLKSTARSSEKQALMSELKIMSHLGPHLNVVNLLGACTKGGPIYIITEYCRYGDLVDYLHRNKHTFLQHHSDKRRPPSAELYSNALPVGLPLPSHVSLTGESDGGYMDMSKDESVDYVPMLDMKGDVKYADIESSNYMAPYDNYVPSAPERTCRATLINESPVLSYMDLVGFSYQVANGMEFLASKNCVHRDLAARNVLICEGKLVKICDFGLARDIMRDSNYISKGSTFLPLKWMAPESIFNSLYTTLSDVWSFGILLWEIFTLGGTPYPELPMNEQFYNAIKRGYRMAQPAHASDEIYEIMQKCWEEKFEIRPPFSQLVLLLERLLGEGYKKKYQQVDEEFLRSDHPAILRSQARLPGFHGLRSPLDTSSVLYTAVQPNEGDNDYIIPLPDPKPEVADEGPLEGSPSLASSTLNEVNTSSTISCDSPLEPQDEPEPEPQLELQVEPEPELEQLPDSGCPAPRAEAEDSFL

[6] = target: Calcium/calmodulin-dependent protein kinase kinase 2 (Homo sapiens) (UniProt Q96RR4); experiment: Inhibition of CAMKK2 (unknown origin) at 1 uM by Ambit Kinomescan binding assay relative to control; values are per cent of control
[7] = target: Tyrosine-protein kinase CSK (Homo sapiens, UniProt P41240); experiment: Inhibition of CSK (unknown origin) at 10 uM by Ambit Kinomescan binding assay relative to control
Chain of Tyrosine-protein kinase CSK (P41240 2-450 limits assumed): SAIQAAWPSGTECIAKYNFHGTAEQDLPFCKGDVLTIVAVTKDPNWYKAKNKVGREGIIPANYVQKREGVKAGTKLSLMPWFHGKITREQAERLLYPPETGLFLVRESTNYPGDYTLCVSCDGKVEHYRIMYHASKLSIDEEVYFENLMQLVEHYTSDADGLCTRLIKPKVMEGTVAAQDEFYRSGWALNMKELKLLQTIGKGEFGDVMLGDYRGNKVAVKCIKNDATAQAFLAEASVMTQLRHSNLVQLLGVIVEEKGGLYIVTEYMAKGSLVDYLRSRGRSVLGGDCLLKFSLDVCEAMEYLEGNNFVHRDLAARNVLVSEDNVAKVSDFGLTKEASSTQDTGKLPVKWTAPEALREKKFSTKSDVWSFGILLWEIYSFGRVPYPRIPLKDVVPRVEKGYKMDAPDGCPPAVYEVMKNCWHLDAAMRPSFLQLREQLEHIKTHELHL

[8] = target: Dual specificity mitogen-activated protein kinase kinase 2 (Homo sapiens) (UniProt P36507); experiment: Inhibition of MEK2 (unknown origin) at 10 uM by Ambit Kinomescan binding assay
Chain of Dual specificity mitogen-activated protein kinase kinase 2 (Homo sapiens) (P36507 whole entry): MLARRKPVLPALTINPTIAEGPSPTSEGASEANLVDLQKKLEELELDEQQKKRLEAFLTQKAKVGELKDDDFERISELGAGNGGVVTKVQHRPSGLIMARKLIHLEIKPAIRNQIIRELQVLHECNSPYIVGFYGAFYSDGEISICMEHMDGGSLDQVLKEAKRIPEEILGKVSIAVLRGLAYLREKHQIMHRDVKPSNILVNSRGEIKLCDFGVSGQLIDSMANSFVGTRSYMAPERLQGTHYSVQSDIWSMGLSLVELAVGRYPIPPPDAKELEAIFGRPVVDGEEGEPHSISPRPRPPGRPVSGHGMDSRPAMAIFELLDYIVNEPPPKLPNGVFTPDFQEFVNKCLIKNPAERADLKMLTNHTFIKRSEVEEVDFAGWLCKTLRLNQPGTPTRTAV

[9] = target: Phosphatidylinositol 4-phosphate 5-kinase type-1 alpha (Homo sapiens) (UniProt Q99755); experiment: Inhibition of PIP5K1A (unknown origin) at 10 uM by Ambit Kinomescan binding assay
[10] = target: Microtubule-associated serine/threonine-protein kinase 3 (Homo sapiens) (UniProt O60307); experiment: Inhibition of MAST3 Lys2 labeling site in human A-375 cells at 0.05 uM by KiNativ Profiling analysis relative to control; type: cell-based
Chain of Microtubule-associated serine/threonine-protein kinase 3 (Homo sapiens) (O60307 whole entry): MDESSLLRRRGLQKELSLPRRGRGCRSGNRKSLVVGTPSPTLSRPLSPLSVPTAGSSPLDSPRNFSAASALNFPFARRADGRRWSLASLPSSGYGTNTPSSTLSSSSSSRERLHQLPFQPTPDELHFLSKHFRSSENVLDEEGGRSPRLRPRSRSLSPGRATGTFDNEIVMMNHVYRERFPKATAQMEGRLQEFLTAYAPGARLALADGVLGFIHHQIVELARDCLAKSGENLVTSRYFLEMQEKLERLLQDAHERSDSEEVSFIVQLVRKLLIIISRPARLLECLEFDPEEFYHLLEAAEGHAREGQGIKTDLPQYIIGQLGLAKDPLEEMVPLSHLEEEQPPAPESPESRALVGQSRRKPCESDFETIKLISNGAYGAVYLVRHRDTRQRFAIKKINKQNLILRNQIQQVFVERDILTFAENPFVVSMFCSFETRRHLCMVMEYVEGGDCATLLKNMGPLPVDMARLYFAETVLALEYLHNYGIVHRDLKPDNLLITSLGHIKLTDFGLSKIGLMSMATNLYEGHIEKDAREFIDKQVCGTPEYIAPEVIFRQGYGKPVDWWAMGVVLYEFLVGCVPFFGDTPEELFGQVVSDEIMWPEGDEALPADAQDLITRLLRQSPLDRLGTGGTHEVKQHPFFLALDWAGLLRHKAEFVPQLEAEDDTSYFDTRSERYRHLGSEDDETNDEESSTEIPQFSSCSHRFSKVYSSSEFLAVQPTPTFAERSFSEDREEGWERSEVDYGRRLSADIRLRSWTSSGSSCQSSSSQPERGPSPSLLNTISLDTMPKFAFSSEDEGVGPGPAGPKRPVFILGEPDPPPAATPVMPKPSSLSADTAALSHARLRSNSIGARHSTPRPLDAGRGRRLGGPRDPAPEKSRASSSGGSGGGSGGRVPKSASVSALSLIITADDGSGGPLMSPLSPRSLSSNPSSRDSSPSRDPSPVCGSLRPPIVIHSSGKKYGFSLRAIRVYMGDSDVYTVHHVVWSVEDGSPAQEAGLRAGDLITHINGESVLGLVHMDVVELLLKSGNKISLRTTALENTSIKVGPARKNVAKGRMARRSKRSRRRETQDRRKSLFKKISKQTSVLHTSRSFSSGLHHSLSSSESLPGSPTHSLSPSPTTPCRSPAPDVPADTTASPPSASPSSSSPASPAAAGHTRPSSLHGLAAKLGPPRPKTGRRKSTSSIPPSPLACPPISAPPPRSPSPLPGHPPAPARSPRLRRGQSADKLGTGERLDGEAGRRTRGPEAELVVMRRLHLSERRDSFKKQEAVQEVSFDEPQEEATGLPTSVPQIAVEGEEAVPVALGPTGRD

[11] = target: T2, Aurora kinase A (Homo sapiens) (UniProt O14965); experiment: Inhibition of AurA K2 labeling site harbouring DIKPENLLLGSAGELK in human Huh-7 cells at 10 uM by KiNativ Profiling analysis relative to control; type: cell-based
T2 sequence (whole entry): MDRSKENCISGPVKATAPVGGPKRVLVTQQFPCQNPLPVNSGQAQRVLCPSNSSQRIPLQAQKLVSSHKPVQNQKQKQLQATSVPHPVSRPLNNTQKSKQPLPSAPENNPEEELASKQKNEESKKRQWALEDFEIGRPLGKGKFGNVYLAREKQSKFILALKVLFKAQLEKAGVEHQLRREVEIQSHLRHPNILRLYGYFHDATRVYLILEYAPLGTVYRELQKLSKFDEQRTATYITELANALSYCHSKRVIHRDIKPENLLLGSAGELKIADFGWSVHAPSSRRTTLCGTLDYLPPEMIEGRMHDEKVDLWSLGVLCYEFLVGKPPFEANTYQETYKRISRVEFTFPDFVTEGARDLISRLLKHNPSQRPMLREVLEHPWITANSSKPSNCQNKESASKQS

[12] = target: Cyclin-dependent kinase 8/19 (Homo sapiens) (UniProt P49336+Q9BWU1); experiment: Inhibition of CDK8/11 K2 labeling site in human Huh-7 cells at 10 uM by KiNativ Profiling analysis relative to control; type: cell-based
[13] = target: T3, Scaffold protein ILK (Homo sapiens) (UniProt Q13418); experiment: Inhibition of ILK ACT labeling site in human Huh-7 cells at 10 uM by KiNativ Profiling analysis relative to control; type: cell-based
T3 sequence (whole entry): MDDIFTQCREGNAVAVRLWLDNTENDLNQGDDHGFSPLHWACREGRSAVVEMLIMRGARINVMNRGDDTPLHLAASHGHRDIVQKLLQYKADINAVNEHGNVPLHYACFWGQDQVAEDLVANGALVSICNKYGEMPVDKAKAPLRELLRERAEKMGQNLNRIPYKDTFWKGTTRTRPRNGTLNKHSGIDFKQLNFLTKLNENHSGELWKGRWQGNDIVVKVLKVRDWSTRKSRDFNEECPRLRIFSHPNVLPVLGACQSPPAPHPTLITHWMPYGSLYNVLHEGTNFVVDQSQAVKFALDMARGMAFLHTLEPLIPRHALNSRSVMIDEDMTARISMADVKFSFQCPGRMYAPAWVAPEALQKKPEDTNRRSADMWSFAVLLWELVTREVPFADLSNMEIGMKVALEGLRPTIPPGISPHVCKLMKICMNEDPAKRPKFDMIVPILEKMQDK

[14] = target: Calcium/calmodulin-dependent protein kinase type II subunit gamma (Homo sapiens) (UniProt Q13555); experiment: Inhibition of CaMK2g K1 labeling site in human Huh-7 cells at 1 uM by KiNativ Profiling analysis relative to control; type: cell-based
Chain of Calcium/calmodulin-dependent protein kinase type II subunit gamma (Homo sapiens) (Q13555 whole entry): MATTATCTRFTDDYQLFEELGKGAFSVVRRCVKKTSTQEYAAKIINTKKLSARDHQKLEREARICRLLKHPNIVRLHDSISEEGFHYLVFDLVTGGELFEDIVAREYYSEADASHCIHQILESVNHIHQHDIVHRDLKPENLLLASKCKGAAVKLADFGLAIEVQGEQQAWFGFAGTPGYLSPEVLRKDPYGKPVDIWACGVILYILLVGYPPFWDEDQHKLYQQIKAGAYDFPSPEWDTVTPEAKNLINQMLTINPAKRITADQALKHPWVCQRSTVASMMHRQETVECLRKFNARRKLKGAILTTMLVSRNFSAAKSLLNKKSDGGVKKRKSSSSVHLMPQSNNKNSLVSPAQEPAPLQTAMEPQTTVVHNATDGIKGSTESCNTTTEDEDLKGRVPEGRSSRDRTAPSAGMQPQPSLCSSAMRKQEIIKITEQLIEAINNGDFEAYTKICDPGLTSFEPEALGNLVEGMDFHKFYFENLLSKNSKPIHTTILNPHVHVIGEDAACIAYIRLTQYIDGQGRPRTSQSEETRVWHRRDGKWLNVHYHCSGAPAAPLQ

[15] = target: Cyclin-dependent kinase 11B (Homo sapiens) (UniProt P21127); experiment: Inhibition of CDC2L1 (unknown origin) at 10 uM by Ambit Kinomescan binding assay relative to control; values are per cent of control

CNc1cc(Oc2cc(C(=O)Nc3cc(N4CCN(C)CC4)cc(C(F)(F)F)c3)ccc2C)ncn1
inhibition [1]: 0.5%
inhibition [2]: -5.4%
inhibition [3]: 1.1%

CCN1CCN(Cc2ccc(NC(=O)c3ccc(C)c(/C=C/c4cnc5[nH]ccc5c4OC)c3)cc2C(F)(F)F)CC1
inhibition [4]: 84%
inhibition [5]: 0.1%
residual activity [6]: 100%

CCN1CCN(Cc2ccc(NC(=O)c3ccc(C)c(Oc4ccnc5[nH]ccc45)c3)cc2C(F)(F)F)CC1
inhibition [7]: 0.45%
inhibition [8]: inactive
inhibition [9]: inactive
inhibition [10]: -3.3%
inhibition [11]: 9.4%
inhibition [12]: 18.3%
inhibition [13]: -1.1%
inhibition [14]: -7.7%
percent of control [15]: 0.35%
